33 compounds from ChEMBL document CHEMBL1777690, “Synthesis and SAR studies of novel 2-(6-aminomethylaryl-2-aryl-4-oxo-quinazolin-3(4H)-yl)acetamide vasopressin V1b receptor antagonists” (Bioorg Med Chem Lett, 2011) can be followed below.

Activity calls are given as the source filed them. The calls are words filed in the database; no cut-off is given here.

Series [1] addresses T1, Vasopressin V1b receptor (Homo sapiens, UniProt P47901).
T1 sequence (P47901 whole entry): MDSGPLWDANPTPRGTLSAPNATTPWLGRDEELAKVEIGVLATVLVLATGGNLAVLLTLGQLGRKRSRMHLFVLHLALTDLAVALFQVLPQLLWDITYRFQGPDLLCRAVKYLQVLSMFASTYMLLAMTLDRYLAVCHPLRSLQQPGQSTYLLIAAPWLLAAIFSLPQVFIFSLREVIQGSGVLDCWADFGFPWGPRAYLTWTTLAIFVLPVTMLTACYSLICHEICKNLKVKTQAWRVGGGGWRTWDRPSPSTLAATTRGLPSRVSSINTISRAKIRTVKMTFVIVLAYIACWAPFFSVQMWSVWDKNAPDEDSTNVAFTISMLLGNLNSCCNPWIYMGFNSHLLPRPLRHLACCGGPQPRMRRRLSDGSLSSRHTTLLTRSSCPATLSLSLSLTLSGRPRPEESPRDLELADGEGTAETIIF
In words: Displacement of [3H]AVP from human vasopressin V1b receptor expressed in CHO cells co-expressing VIP-luciferase by scintillation counting-based whole cell binding assay. In a few lines: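 Whole-cell binding in CHO cells stably expressing human V1b (VIP-luciferase line), grown at 37 °C, 5% CO2 in DMEM/F12 with 10% FBS and 0.4 mg/mL G418. Seeded at 30,000 cells, cultured overnight, washed with PBS. Serially diluted compound with 5 nM [3H]-AVP (final) in PBS, 10 mM MgCl2, 0.1% BSA, 1% DMSO, 30 min at room temperature. Wells washed, dried, scintillation counted.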
In general terms: In a radioligand displacement assay an active substance lowers the binding of a labelled ligand.

The nature of series [2]: Apparent permeability of the compound from basolateral to apical side in human Caco2 cell membrane. The following applies: Caco-2. It is filed as ADME, cell-based.
The species entered for series [3] is Homo sapiens. Description: Selectivity ratio for human vasopressin V1b receptor over human vasopressin V1a receptor.
Series [4] can be described thus: AUC (infinity) in Wistar rat at 1 mg/kg, iv. It is filed as ADME, organism-based. Details: time infinity, dose 1 mg/kg, route intravenous. To be noted: plasma. In a few lines: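 Male Wistar rats given a single intravenous dose of 1 mg/kg in 10% (v/v) DMA in water. AUC taken to infinity from plasma concentrations. Value reported as mean ± variability.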
The subject of series [5] is Rattus norvegicus. In words: Reduction in desmopressin/CRH-induced ACTH release in po dosed rat hyphalamic-pituitary-adrenal hyperactivity model. In kind it is functional, organism-based. Put shortly:
(§1)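 Rats dosed orally with compound or vehicle (5% mulgofen in saline) at T=0. CRH (0.3 µg/kg) or PBS given iv via jugular catheter at T+100 min. dDAVP (0.5 mg/kg) or PBS given iv at T+120 min. 0.5 ml blood taken at T+130 min, kept on ice, centrifuged at 4 °C, plasma stored at -40 °C. ACTH measured by ELISA, drug level by mass spectrometry.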

Series [6] deals with T2, Vasopressin V1b receptor (Homo sapiens) (UniProt P47901).
T2 sequence (whole entry): T1 sequence (P47901 whole entry)
Description: Antagonist activity at human vasopressin V1b receptor expressed CHO cells co-expressing VIP-luciferase assessed as reporter gene linked AVP-mediated intracellular calcium mobilization. It is filed as functional, cell-based.

Series [7] can be described thus: Apparent permeability of the compound from apical to basolateral side in human Caco2 cell membrane. To be noted: Caco-2. (Passage across Caco-2 layers is used to estimate intestinal permeability.)
The nature of series [8]: Volume of distribution at steady state in Wistar rat at 1 mg/kg, iv. Details: dose 1 mg/kg, route intravenous. In kind it is ADME, organism-based. To be noted: in vivo, read-out: Vdss. Put shortly: (§2)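 Male Wistar rats. iv dose 1 mg/kg in 10% (v/v) DMA in water. po dose 5 mg/kg in 5% (v/v) mulgofen in saline. Oral AUC reported as AUCt, iv AUC as AUCinf. Values given as mean ± spread.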

The nature of series [9]: Intrinsic clearance in human liver microsomes. Background: Microsomes from liver hold many membrane-bound enzymes, among them those of drug oxidation.
Series [10] in a line: AUCt in Wistar rat at 5 mg/kg, po. It is filed as ADME, organism-based. Details: dose 5 mg/kg, route oral. The following applies: plasma. Put shortly:
as §2

Series [11] deals with Rattus norvegicus. Description: Reduction in desmopressin-induced ACTH release in rat hyphalamic-pituitary-adrenal hyperactivity model at 10 mg/kg, po. In kind it is functional, organism-based. Details: dose 10 mg/kg. Put shortly:
as §1

Series [12] in a line: Elimination half life in Wistar rat at 1 mg/kg, iv. In kind it is ADME, organism-based. Details: dose 1 mg/kg, route intravenous. To be noted: in vivo, read-out: beta t1/2 (converted). In a few lines: as §2
Series [13] in a line: Oral bioavailability in Wistar rat at 5 mg/kg, po. In kind it is ADME, organism-based. The following applies: in vivo. In a few lines:
as §2

Series [14] is described as follows: Inhibition of human Cytochrome P450. In kind it is ADME.
Series [15] is filed under the species Homo sapiens. Description: Selectivity ratio for human vasopressin V1b receptor over human vasopressin V2 receptor.
Series [16] is filed under the species Homo sapiens. Description: Selectivity ratio for human vasopressin V1b receptor over human oxytocin receptor.
Series [17] can be described thus: Clearance in Wistar rat at 1 mg/kg, iv. To be noted: in vivo. It is filed as ADME, organism-based. Details: dose 1 mg/kg, route intravenous. In a few lines:
as §2

By IC50 is commonly meant the concentration needed to halve the response being measured. A higher IC50 goes with weaker potency in that assay. Compound `CCCNC(=O)Cn1c(-c2ccccc2)nc2ccc(-c3cccc(CN4CCC4)c3)cc2c1=O` yielded a half-maximal inhibitory concentration (IC50) in series [1] of 2350 nM. In turn, `CC(C)NC(=O)Cn1c(-c2cccc(Cl)c2)nc2ccc(-c3cccc(CN(C)C)c3)cc2c1=O` showed an IC50 in series [1] of 19 nM. `O=C(Cn1c(-c2ccccc2)nc2ccc(-c3ccc(CN4CCOCC4)cc3)cc2c1=O)NCC1CC1`: the IC50 in series [1] is more than 20000 nM. Still for that read-out and setting: the figure for `COc1ccccc1-c1nc2ccc(-c3cccc(CN4CCC4)c3)cc2c(=O)n1CC(=O)NC(C)C` is 610 nM. A word on the Papp B→A: it is how fast a substance crosses the layer from the basolateral side. As usually defined, the AUC(0-inf) is the area under the concentration-time curve extrapolated to infinity. Low readings indicate low exposure, high ones high exposure. What is called Papp A→B is how fast a substance crosses the layer from the apical side. In general, microsomal CLint refers to the rate of metabolic loss divided by the concentration. Higher therefore signals rapid turnover. In general, AUC(0-t) refers to the area under the concentration-time curve up to a stated or last time point. Low readings indicate less exposure, high ones more exposure. Usually bioavailability stands for the share of a dose that reaches the circulation, judged against a reference dose that is usually intravenous. Lower therefore signals little systemic uptake. As a reminder, the clearance is the volume of plasma or blood freed of the substance per unit of time. Read a low clearance as inefficient removal. In the case of `COc1cc(-c2nc3ccc(-c4cccc(CN(C)C)c4)cc3c(=O)n2CC(=O)NC(C)C)ccc1F`, the Papp B→A in series [2] stood at 9.1 ×10⁻⁶ cm/s. Besides, the fold change (FC) in series [3], in [15] and in series [16] was more than 10000 in each case. For the same compound, the AUC(0-inf) in series [4] is 441 ng·h/mL. Further, the inhibition result in [5] was “Dose-dependent effect”. Moreover, the figures for the IC50 in series [1] and in series [14] were 1 nM and more than 17000 nM, respectively. In addition, in [6], the outcome was Active. For the same compound, the Papp A→B in series [7] amounted to 6.8 ×10⁻⁶ cm/s. For the same compound, in series [8], the Vd stood at 4.85 L/kg. Moreover, the microsomal CLint in series [9] was less than 12 µL/min/mg. The same compound showed an AUC(0-t) in series [10] of 930 ng·h/mL. Further, the inhibition result in series [11] is “Active”. Also, the half-life in [12] is 1.61 h. The bioavailability in series [13] is 45%. The same compound yielded a clearance in series [17] of 40.2 mL/min/kg. In turn, `O=C(Cn1c(-c2ccccc2)nc2ccc(-c3cccc(CN4CCCC4)c3)cc2c1=O)NCC1CC1` came in with an IC50 in series [1] of 388 nM. `NCc1cccc(-c2ccc3nc(-c4ccccc4)n(CC(=O)NCC4CC4)c(=O)c3c2)c1` returned an IC50 in series [1] of 1200 nM. Turning to `O=C(Cn1c(-c2ccccc2)nc2ccc(-c3ccccc3CN3CCOCC3)cc2c1=O)NCC1CC1`, the IC50 in series [1] is more than 20000 nM. The compound `COc1cccc(-c2nc3ccc(-c4cccc(CN5CCC5)c4)cc3c(=O)n2CC(=O)NC(C)C)c1` had an IC50 in series [1] of 46 nM. The same measure, in the same setting: for `O=C(Cn1c(-c2ccccc2)nc2ccc(-c3cccc(CN4CCC4)c3)cc2c1=O)NCC1CC1` the value was 275 nM; for `CN(C)Cc1cccc(-c2ccc3nc(-c4ccccc4)n(CC(=O)NCC4CC4)c(=O)c3c2)c1`, 314 nM; for `CCN(CC)Cc1cccc(-c2ccc3nc(-c4ccccc4)n(CC(=O)NCC4CC4)c(=O)c3c2)c1`, 540 nM. Same read-out and setting: for `COc1cccc(-c2nc3ccc(-c4ccc(CN(C)C)o4)cc3c(=O)n2CC(=O)NC(C)C)c1` the value was 700 nM; for `CC(C)NC(=O)Cn1c(-c2ccccc2)nc2ccc(-c3cccc(CN4CCC4)c3)cc2c1=O`, 397 nM. Same read-out and setting: for `COc1cccc(-c2nc3ccc(-c4cc(CN(C)C)ccn4)cc3c(=O)n2CC(=O)NC(C)C)c1` the value was 52 nM; for `COCCNCc1cccc(-c2ccc3nc(-c4ccccc4)n(CC(=O)NCC4CC4)c(=O)c3c2)c1`, 642 nM. The compound `COc1cccc(-c2nc3ccc(-c4ccc(CN(C)C)s4)cc3c(=O)n2CC(=O)NC(C)C)c1` showed an IC50 in series [1] of 500 nM. The IC50 values of the last two compounds are within 1.5-fold of each other.

The compound `O=C(Cn1c(-c2ccccc2)nc2ccc(-c3cccc(CN4CCC4)c3)cc2c1=O)NC1CC1` returned an IC50 in series [1] of 2550 nM. In series [1], `COc1cccc(-c2nc3ccc(-c4cccc(CN(C)C)c4)cc3c(=O)n2CC(=O)NC(C)C)c1` returned an IC50 of 9 nM. Besides, the microsomal CLint in series [9] worked out at 45 µL/min/mg. Compound `COc1cccc(-c2nc3ccc(-c4cccc(CN5CCCCC5)c4)cc3c(=O)n2CC(=O)NC(C)C)c1` returned an IC50 in series [1] of 2 nM.

As to `O=C(Cn1c(-c2ccccc2)nc2ccc(-c3cccc(CN4CCC4)c3)cc2c1=O)NC1CCCC1`, the IC50 in series [1] was found to be 238 nM. `COc1cccc(-c2nc3ccc(-c4cc(CN(C)C)ccc4F)cc3c(=O)n2CC(=O)NC(C)C)c1`: the Papp B→A in series [2] is 23.3 ×10⁻⁶ cm/s. This compound came in with an IC50 in [1] of 7 nM. For the same compound, in [7], the Papp A→B was determined as 12.1 ×10⁻⁶ cm/s. The same compound returned a microsomal CLint in [9] of 58 µL/min/mg. As to `CNCc1cccc(-c2ccc3nc(-c4ccccc4)n(CC(=O)NCC4CC4)c(=O)c3c2)c1`, the IC50 in series [1] was 320 nM. That is a sub-micromolar value. Same read-out and setting: the figure for `O=C(Cn1c(-c2ccccc2)nc2ccc(-c3cccc(CN4CCOCC4)c3)cc2c1=O)NCC1CC1` is 79 nM; for `COc1cccc(-c2nc3ccc(-c4cccc(CN(C)C)n4)cc3c(=O)n2CC(=O)NC(C)C)c1` it is 37 nM. `CC(C)CNC(=O)Cn1c(-c2ccccc2)nc2ccc(-c3cccc(CN4CCC4)c3)cc2c1=O`: the IC50 in series [1] turned out to be 1040 nM.

On to `O=C(Cn1c(-c2ccccc2)nc2ccc(-c3ccc(CN4CCCCC4)cc3)cc2c1=O)NCC1CC1`, for which the IC50 in series [1] was more than 20000 nM. Still for that read-out and setting: the figure for `COc1cccc(-c2nc3ccc(-c4cncc(CN(C)C)c4)cc3c(=O)n2CC(=O)NC(C)C)c1` is 77 nM; for `O=C(Cn1c(-c2ccccc2)nc2ccc(-c3cccc(CN4CCCCC4)c3)cc2c1=O)NCC1CC1` it is 60 nM.

In series [1], `CC(C)NC(=O)Cn1c(-c2cccc(Cl)c2)nc2ccc(-c3cccc(CN4CCCCC4)c3)cc2c1=O` came in with an IC50 of 9 nM. Same read-out and setting: for `O=C(Cn1c(-c2ccccc2)nc2ccc(-c3ccccc3CN3CCCCC3)cc2c1=O)NCC1CC1` the value was more than 20000 nM; for `CC(C)(C)NC(=O)Cn1c(-c2ccccc2)nc2ccc(-c3cccc(CN4CCC4)c3)cc2c1=O`, 187 nM.

The compound `CC(C)NC(=O)Cn1c(-c2cccc(Cl)c2)nc2ccc(-c3cccc(CN4CCC4)c3)cc2c1=O` returned an IC50 in series [1] of 60 nM.
